Laboratory results as given in publication PMC4100325 (Journal of toxicology and environmental health. Part A, 2014).

Assays:
[1] = liver/body weight ratio after subchronic gavage exposure; format: in vivo, B6C3F1 male mice; conditions: mean ± SD
In short: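 Male B6C3F1 mice arrived at 6 weeks (~20 g) and were given test compound or water vehicle (pH 7) by daily gavage for 13 weeks, 6/group. Body weights were taken weekly. Animals were killed 24 hr after the last dose (CO2, cervical dislocation) and livers were weighed. Data are means ± S.D.; one-way ANOVA with Tukey post-hoc test.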

[2] = tested on: superoxide anion (SA) production in the livers of mice; assay: superoxide anion; format: in vivo, B6C3F1 male mice; conditions: for slope of regression SA vs Dose: SA as nmoles cytochrome c reduced/ min/ mg protein, dose mg/kg/day; for effect on SA production in livers: gavage daily for 13 weeks
In short: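 After 13 weeks of daily gavage (test compound, aqueous pH 7; 6 mice/group), liver was homogenised 10% w/v in Tris-KCl, pH 7.4. Homogenate was incubated with 45 nmol cytochrome c in PBS, pH 7.2, for 15 min at 37°C. The reaction was stopped on ice and centrifuged, and the supernatant was read at 550 nm. Values were converted with ε 2.1 × 10^4 M−1 cm−1 to nmol reduced/min/mg Lowry protein; regression was against dose.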

[3] = tested on: lipid peroxidation (LP) in the livers of mice; assay: lipid peroxidation; format: in vivo, B6C3F1 male mice; conditions: for slope of regression LP vs Dose: LP as nmoles TBARS/mg protein, dose mg/kg/day; for effect on LP in livers: gavage daily for 13 weeks; for intercept of regression LP vs Dose: regression analysis
In short: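 Mice (6/group) received daily gavage of test compound (pH 7 aqueous) for 13 weeks and were killed 24 hr post-dose. A 10% w/v liver homogenate in Tris-KCl (pH 7.4) was mixed with 1% phosphoric acid, 0.6% thiobarbituric acid and butylated hydroxyanisole, then heated at 100°C for 45 min. TBARS were extracted into n-butanol and read at 535 nm (ε 1.556 × 10^5 M−1 cm−1), normalised to Lowry protein. Means ± S.D. are reported; regression was against dose.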

[4] = tested on: DNA single strand breaks in the livers of mice; assay: DNA single strand breaks; format: in vivo, B6C3F1 male mice; conditions: for intercept of regression DNA-SSBs vs Dose / slope of regression DNA-SSBs vs Dose: DNA-SSBs as elution rate constant k; for slope of regression DNA-SSBs vs Dose: dose mg/kg/day; for effect on DNA SSB in livers: gavage daily for 13 weeks
In short: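 Male B6C3F1 mice (6/group) were gavaged daily for 13 weeks with test compound in distilled water (pH 7) and killed 24 hr after the last dose. Liver was homogenised 25% w/v in KCl/NaCl/spermine/spermidine/sucrose/EDTA/EGTA/Tris/PMSF/2-mercaptoethanol buffer and spun at 3000 g to get nuclei. These were lysed on 5 µm filters (2% SDS, 25 mM EDTA, pH 10.3, 20 min), then eluted at pH 12.3 into seven 3 ml fractions. DNA was read by diaminobenzoic acid fluorescence (436/521 nm). k = −2.3 × slope of log10 %DNA retained vs eluate volume.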

[5] = 410 mg DCA/kg/day, subchronic studies; ref Hassoun et al, 2010a; cited from earlier work
liver = conditions: subchronic studies; ref Hassoun et al. 2010a; cited from earlier work
[6] = tested on: cytochrome c reduction in liver homogenates; conditions: SOD added to assay mixture of liver homogenate; ref Hassoun and Dey, 2008; cited from earlier work

Molecule	Liver/body weight ratio ([1]; DCA 7.5 mg/kg/day by gavage for 13 weeks)	Liver/body weight ratio ([1]; DCA 15 mg/kg/day by gavage for 13 weeks)	Liver/body weight ratio ([1]; DCA 30 mg/kg/day by gavage for 13 weeks)	slope of regression SA vs Dose [2]	effect on SA production in livers [2]	slope of regression LP vs Dose [3]	effect on LP in livers [3]	intercept of regression LP vs Dose [3] [nmoles TBARS/mg protein]	intercept of regression DNA-SSBs vs Dose [4]	slope of regression DNA-SSBs vs Dose [4]	effect on DNA SSB in livers [4]	increase in liver/body weight ratio associated with hepatomegaly [5] [fold]	threshold dose for hepatotoxicity (liver) [mg/kg/day]	Liver/body weight ratio ([1]; TCA 12.5 mg/kg/day by gavage for 13 weeks)	Liver/body weight ratio ([1]; TCA 25 mg/kg/day by gavage for 13 weeks)	Liver/body weight ratio ([1]; TCA 50 mg/kg/day by gavage for 13 weeks)	inhibition of cytochrome c reduction [6] [%]
O=C(O)C(Cl)Cl [DCA, sodium dichloroacetate]	0.054 ± 0.009	0.051 ± 0.002	0.053 ± 0.007	0.1036	dose-dependent increases	0.2041	dose-dependent increases	1.185	0.00215	0.000201	dose-dependent increases	1.3	154	–	–	–	–
O=C(O)C(Cl)(Cl)Cl [TCA, sodium trichloroacetate]	–	–	–	0.0237	dose-dependent increases	0.0631	dose-dependent increases	0.870	0.00152	0.000052	dose-dependent increases	–	410	0.057 ± 0.003	0.055 ± 0.005	0.049 ± 0.005	–
superoxide dismutase [SOD]	–	–	–	–	–	–	–	–	–	–	–	–	–	–	–	–	91.1
